Data taken from ChEMBL document CHEMBL1145205, “Synthesis and biological evaluation of 1,2,4-triazinylphenylalkylthiazolecarboxylic acid esters as cytokine-inhibiting antedrugs with strong bronchodilating effects in an animal model of asthma” (J Med Chem, 2005).

Experiments:
[1] = test system: PBL; assay: Percent inhibition of interleukin-5 production in human whole blood assay after 10e-6 M treatment; type: functional
[2] = test system: PBL; assay: Percent inhibition of interleukin-5 production in human whole blood assay after 10e-7 M treatment; type: functional
[3] = Percent conversion of compound in human liver fraction after 60 min of administration; type: ADME, tissue-based; conditions: read-out: Conversion
Procedure, shortened: (§1)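 Test compound at 10^-6 M incubated at 37 °C in phosphate buffered saline with human liver S9 (10 µg protein/ml) or human lung S9 (50 µg protein/ml); samples taken at 0, 15 and 60 min; parent compound quantified by LC-MS/MS using MRM transition of parent to daughter ion; percent converted after 60 min.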

[4] = Percent conversion of compound in human lung S9 fraction after 60 min of administration; type: ADME; conditions: read-out: Conversion; procedure, shortened: as §1

| metabolised at 1 h [3] | metabolised at 1 h [4] | Compound | Inhibition [1] | Inhibition [2] |
| --- | --- | --- | --- | --- |
| 86% | 18% | CCCCOC(=O)c1sc(C(C)(C)c2c(Cl)cc(-n3ncc(=O)[nH]c3=O)cc2Cl)nc1-c1ccccc1 | 88% | 51% |
| 68% | 23% | CCCOC(=O)c1sc(C(C)(C)c2c(Cl)cc(-n3ncc(=O)[nH]c3=O)cc2Cl)nc1-c1ccccc1 | 96% | 69% |
| 76% | 8% | CC(C)(c1nc(-c2ccccc2)c(C(=O)OCCCO)s1)c1c(Cl)cc(-n2ncc(=O)[nH]c2=O)cc1Cl | 83% | 58% |
| 94% | 24% | CC(C)(c1nc(-c2ccccc2)c(C(=O)OCCc2ccccc2)s1)c1c(Cl)cc(-n2ncc(=O)[nH]c2=O)cc1Cl | 88% | 62% |
| 1% | 0% | CC(C)(c1nc(-c2ccccc2)c(C(=O)OCCO)s1)c1c(Cl)cc(-n2ncc(=O)[nH]c2=O)cc1Cl | 93% | 66% |
| 73% | 21% | CC(C)(c1nc(-c2ccccc2)c(C(=O)OCCOc2ccccc2)s1)c1c(Cl)cc(-n2ncc(=O)[nH]c2=O)cc1Cl | 83% | 70% |

Continued, compound first:

| Compound | metabolised at 1 h [3] | metabolised at 1 h [4] | Inhibition [1] | Inhibition [2] |
| --- | --- | --- | --- | --- |
| CC(C)(c1nc(-c2ccccc2)c(C(=O)O)s1)c1c(Cl)cc(-n2ncc(=O)[nH]c2=O)cc1Cl | 0% | 0% | 0% | 0% |
| C=CCOC(=O)c1sc(C(C)(C)c2c(Cl)cc(-n3ncc(=O)[nH]c3=O)cc2Cl)nc1-c1ccccc1 | 68% | 23% | 96% | 69% |
| CC(C)(C)OC(=O)c1sc(C(C)(C)c2c(Cl)cc(-n3ncc(=O)[nH]c3=O)cc2Cl)nc1-c1ccccc1 | 7% | 0% | 89% | 79% |
| COC(=O)c1sc(C(C)(C)c2c(Cl)cc(-n3ncc(=O)[nH]c3=O)cc2Cl)nc1-c1ccccc1 | 49% | 47% | 93% | 84% |
| C#CCOC(=O)c1sc(C(C)(C)c2c(Cl)cc(-n3ncc(=O)[nH]c3=O)cc2Cl)nc1-c1ccccc1 | 55% | 20% | 90% | 87% |
| CCCCCOC(=O)c1sc(C(C)(C)c2c(Cl)cc(-n3ncc(=O)[nH]c3=O)cc2Cl)nc1-c1ccccc1 | 72% | 32% | 91% | 54% |
| CC#CCOC(=O)c1sc(C(C)(C)c2c(Cl)cc(-n3ncc(=O)[nH]c3=O)cc2Cl)nc1-c1ccccc1 | 1% | 3% | 100% | 96% |
| CC(=O)COC(=O)c1sc(C(C)(C)c2c(Cl)cc(-n3ncc(=O)[nH]c3=O)cc2Cl)nc1-c1ccccc1 | 64% | 19% | 85% | 57% |
| CC(C)(c1nc(-c2ccccc2)c(C(=O)OCC2CC2)s1)c1c(Cl)cc(-n2ncc(=O)[nH]c2=O)cc1Cl | 87% | 27% | 92% | 56% |
| CC(C)COC(=O)c1sc(C(C)(C)c2c(Cl)cc(-n3ncc(=O)[nH]c3=O)cc2Cl)nc1-c1ccccc1 | 80% | 27% | 90% | 56% |
| CC(C)=CCOC(=O)c1sc(C(C)(C)c2c(Cl)cc(-n3ncc(=O)[nH]c3=O)cc2Cl)nc1-c1ccccc1 | 65% | 6% | 73% | 55% |
| CC(C)(c1nc(-c2ccccc2)c(C(=O)OCC#N)s1)c1c(Cl)cc(-n2ncc(=O)[nH]c2=O)cc1Cl | 61% | 34% | 91% | 74% |
| CC(C)OC(=O)c1sc(C(C)(C)c2c(Cl)cc(-n3ncc(=O)[nH]c3=O)cc2Cl)nc1-c1ccccc1 | 10% | 1% | 94% | 85% |
| CC(C)(c1nc(-c2ccccc2)c(C(=O)OCC(F)(F)F)s1)c1c(Cl)cc(-n2ncc(=O)[nH]c2=O)cc1Cl | 38% | 36% | 92% | 75% |
| CCOC(=O)c1sc(C(C)(C)c2c(Cl)cc(-n3ncc(=O)[nH]c3=O)cc2Cl)nc1-c1ccccc1 | 29% | 17% | 94% | 67% |
